CAL PDZ FP-1 – CAL PDZ peptide-binding inhibitors, primary screen, biochemical, fluorescence polarization, Cer-tagged CAL PDZ, HTS; inhibition, % at 20 µM; purified CAL PDZ, TMR-peptide fluorescence polarization, 1 h; actives 0.02% (n = 330,000);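 active = highest replicate inhibition of at least 40%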
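Control set: unlabelled peptide and DMSO controls / Material: purified CerCALP PDZ construct / Timing: 1 h incubation at room temperature before polarization reading / Doses: 20 µM, one dose / Detection: fluorescence polarization (mP)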
AI-2 QS modul – Vibrio harveyi AI-2 quorum sensing modulators, primary screen, JMH597 strain, luminescence/OD600 ratio; Vibrio harveyi JMH597 AI-2 luminescence/OD600 ratio, 9 h; hits give low values; strain lacks LuxN and CqsS sensors; 0 = neutral-control median; activity change, % at 7.5 µM; actives 0.4% (n = 300,000); AID 2094, 2009; in the data active = activity change below about -75%, passing the limit was not always enough; inconclusive = no clear call, values can overlap the other calls;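 also: luminescence divided by OD600 gain over 9 h not by final OD600 alone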
CAL PDZ FP-2 – untagged CAL PDZ binding inhibitors, primary screen, biochemical, fluorescence polarization, HTS. purified CAL PDZ, TMR-peptide fluorescence polarization, 1 h. inhibition, % at 24.9 µM. actives 0.92% (n = 300,000). AID 602252, 2012;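 active = mean inhibition of at least 30% with at least half of replicates also reaching 30%; inconclusive = no clear call, values can overlap the other calls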
ARNT TACC3 PPI – disruptors of ARNT/TACC3 protein interaction, primary screen, biochemical, AlphaScreen, single concentration. Transforming acidic coiled-coil-containing protein 3 (Homo sapiens), Q9Y6A5. AlphaScreen His-ARNT PAS-B/GST-TACC3 binding, luminescence; TACC3 fragment carries E629A point mutation. inhibition, % at 9.99 µM. actives 0.66% (n = 390,000);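 active = mean inhibition of replicates at least 50% and at least half of replicates each reaching 50%; inconclusive = half or more replicates reach 50% but mean below 50%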
Rce1 inh – yeast Rce1p protease inhibitors, primary screen, biochemical, fluorescence, cell-free homogeneous | yeast membranes, quenched prenylated peptide cleavage fluorescence | actives 0.27% (n = 290,000) | calls only | CAAX prenyl protease 2 (Saccharomyces cerevisiae (strain ATCC 204508 / S288c)), Q03530;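 active = fall in fluorescence gain of 50% or more versus controls, with final raw signal at or below 3038400; inconclusive = same 50% fall but final raw signal above 3038400; inactive = fall in fluorescence gain under 50%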
Target sequence (Q03530 whole entry, looked up): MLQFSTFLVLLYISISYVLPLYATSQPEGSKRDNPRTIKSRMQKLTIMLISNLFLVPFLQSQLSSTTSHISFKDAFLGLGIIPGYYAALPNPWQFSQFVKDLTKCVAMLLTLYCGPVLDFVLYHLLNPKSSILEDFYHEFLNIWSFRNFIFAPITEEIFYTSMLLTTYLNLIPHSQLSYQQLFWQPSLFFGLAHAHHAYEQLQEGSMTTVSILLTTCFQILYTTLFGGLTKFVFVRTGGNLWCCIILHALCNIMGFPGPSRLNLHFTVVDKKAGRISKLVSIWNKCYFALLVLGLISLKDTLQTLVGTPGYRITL
JMH597 growth – Vibrio harveyi growth inhibition, confirmation, counter-screen for AI-2 quorum sensing project, JMH597 strain, OD600 absorbance. shares compounds with AI-2 QS modul. 9 h; lacks LuxN and CqsS sensors. growth inhibition, % at 7.5 µM. actives 1% (n = 750);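 active = every replicate shows growth inhibition above 50%; inconclusive = at least half, but not all, replicates pass that cutoff; inactive = fewer than half of replicates pass it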
BB721 lum counter – luminescence inhibition in constitutive-on V. harveyi, confirmation, counter-screen for LuxS inhibitor project, strain BB721, luminescence readout. AID 2727, 2010. inhibition, % at 7.5 µM. shares compounds with AI-2 QS modul. Vibrio harveyi BB721 luminescence, 9 h. actives 95% (n = 750);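 active = inhibition above about 80% in every replicate, not just on average, limit read from the data; inconclusive = at least half of replicates past the limit, but not all; inactive = fewer than half of replicates past the limit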
BB721 growth rt – growth inhibition of V. harveyi BB721, confirmation, cytotoxicity control for AI-2 quorum sensing inhibitors, strain BB721, absorbance OD600; shares compounds with AI-2 QS modul; Vibrio harveyi BB721 growth, 9 h; growth inhibition, % at 7.5 µM; actives 3% (n = 750); AID 2728, 2010;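 active = every replicate shows growth inhibition above 50%; inconclusive = at least half but not all replicates above 50% inhibition; inactive = under half of replicates above 50% inhibition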
JMH597 AI-2 mod – Vibrio harveyi AI-2 signaling luminescence modulation – JMH597 strain, confirmation. shares compounds with AI-2 QS modul. Vibrio harveyi JMH597 AI-2 quorum sensing luminescence, 9 h; luxN and CqsS knockout, AI-2 only. inhibition, % at 7.5 µM. actives 97% (n = 750). AID 2736, 2010;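 active = every replicate shows more than 75% inhibition of signal versus neutral control wells; inconclusive = half to three quarters of replicates exceed 75% inhibition; inactive = fewer than half of replicates exceed 75% inhibition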
Numbers stand for hits. Only some compounds are listed: those with a hit (about 1.7% of all), similar ones and a draw of the others.

`CC(=O)N/N=C/c1c(C)[nH]n(-c2ccccc2)c1=O` gave CAL PDZ FP-1 inactive, AI-2 QS modul inactive and CAL PDZ FP-2 inactive.
O=C(O)c1cccnc1Sc1ccc(Br)cc1 was read as CAL PDZ FP-1 inactive, AI-2 QS modul -84, ARNT TACC3 PPI inactive, Rce1 inh inactive, JMH597 growth inactive, BB721 lum counter 97, BB721 growth rt inactive and JMH597 AI-2 mod 97.
C[C@H]1CN([C@@H](C)CO)C(=O)c2cc(NC(=O)CCCCCC(=O)Nc3ccccc3N)ccc2O[C@H]1CN(C)Cc1ccncc1 was read as ARNT TACC3 PPI inactive.
Screening Cc1ccc(CC(=O)O/N=C(\N)c2ccccn2)cc1 returned AI-2 QS modul -84, CAL PDZ FP-2 inactive, ARNT TACC3 PPI inactive, Rce1 inh inactive, JMH597 growth inactive, BB721 lum counter 87, BB721 growth rt inactive and JMH597 AI-2 mod 91.
Screening Cc1cccc(NC(=O)NCc2ccc3c(c2)OCO3)c1 returned CAL PDZ FP-1 inactive, AI-2 QS modul -87, CAL PDZ FP-2 inactive, ARNT TACC3 PPI inactive, Rce1 inh inactive, JMH597 growth inactive, BB721 lum counter 96, BB721 growth rt inactive and JMH597 AI-2 mod 96.
For Cc1cccc(C)c1OCc1cc(C(=O)N(C)Cc2cc(C3CC3)n[nH]2)no1 the results were CAL PDZ FP-1 inactive, AI-2 QS modul inactive, CAL PDZ FP-2 inactive, ARNT TACC3 PPI inactive and Rce1 inh inactive.
`Fc1ccc(-c2nnn(Cc3nc4ccccc4s3)n2)cc1` gave CAL PDZ FP-1 inactive, AI-2 QS modul -90, CAL PDZ FP-2 inactive, ARNT TACC3 PPI inactive, JMH597 growth inactive, BB721 lum counter 98, BB721 growth rt inactive and JMH597 AI-2 mod 98.
`O=C(/C=C/c1ccccc1)NNc1ccc(Cl)cc1` gave CAL PDZ FP-1 inactive, AI-2 QS modul -97, ARNT TACC3 PPI inactive, Rce1 inh inactive, JMH597 growth inactive, BB721 lum counter 100, BB721 growth rt inconclusive and JMH597 AI-2 mod 100.
For CC12CCC(C(=O)NC(c3ccccc3)c3ccccc3)(OC1=O)C2(C)C (centres undefined) the results were CAL PDZ FP-1 inactive, AI-2 QS modul inactive, ARNT TACC3 PPI inactive and Rce1 inh inactive.
For O=C(Nc1cc(S(=O)(=O)N2CCCCC2)ccc1O)c1ccccc1NS(=O)(=O)c1ccc(F)cc1 the results were CAL PDZ FP-1 inactive, AI-2 QS modul inactive, CAL PDZ FP-2 inactive, ARNT TACC3 PPI inactive and Rce1 inh inactive.
For Cc1ccccc1S(=O)(=O)N(C)C[C@H]1OCc2cn(nn2)CCCC(=O)N([C@H](C)CO)C[C@@H]1C the results were ARNT TACC3 PPI inactive.
For C[C@H](CO)N1C[C@H](C)[C@@H](CN(C)CC2CCCCC2)OCCCC[C@H](C)Oc2ccc(NC(=O)NC3CCCCC3)cc2C1=O the results were ARNT TACC3 PPI inactive.
Screening O=C(CSc1nc(=O)n(CCCN2CCOCC2)c2c1CCCC2)Nc1ccc(Cl)cc1 returned CAL PDZ FP-1 inactive, AI-2 QS modul inactive, CAL PDZ FP-2 inactive, ARNT TACC3 PPI inactive and Rce1 inh inactive.
`CCSc1nsc(NC(=O)Nc2ccc(F)cc2F)n1` gave CAL PDZ FP-1 inactive, AI-2 QS modul inconclusive, CAL PDZ FP-2 inactive, ARNT TACC3 PPI inactive, Rce1 inh inactive, JMH597 growth 82, BB721 lum counter 94, BB721 growth rt inconclusive and JMH597 AI-2 mod 99.
COc1cccc(Oc2cn[nH]c2-c2ccc(O)cc2O)c1 was read as CAL PDZ FP-1 inactive, AI-2 QS modul -84, CAL PDZ FP-2 inactive, ARNT TACC3 PPI inactive, Rce1 inh inactive, JMH597 growth inconclusive, BB721 lum counter 98, BB721 growth rt inconclusive and JMH597 AI-2 mod 99.
For COc1ccc(NC(=O)CCc2nnc3ccc(N4CCC(C)CC4)nn23)cc1OC the results were CAL PDZ FP-1 inactive, AI-2 QS modul inactive, CAL PDZ FP-2 inactive, ARNT TACC3 PPI inactive and Rce1 inh inactive.
For N#Cc1nc(-c2ccccc2)oc1NCc1ccco1 the results were CAL PDZ FP-1 inactive, AI-2 QS modul inconclusive, ARNT TACC3 PPI inactive, Rce1 inh inactive, JMH597 growth inactive, BB721 lum counter 90, BB721 growth rt inactive and JMH597 AI-2 mod 93.
Screening O=C(COC(=O)c1ccco1)Nc1nc2ccccc2s1 returned CAL PDZ FP-1 inactive, AI-2 QS modul inconclusive, CAL PDZ FP-2 inactive, ARNT TACC3 PPI inactive, Rce1 inh inactive, JMH597 growth inactive, BB721 lum counter 94, BB721 growth rt inactive and JMH597 AI-2 mod 95.
`CN(C)C(=O)C[C@H]1CC[C@@H](NC(=O)C2CCC2)[C@@H](CO)O1` gave ARNT TACC3 PPI inactive.
`O=C(CO/N=C/c1ccc2c(c1)OCO2)Nc1cccc(Br)c1` gave CAL PDZ FP-1 inactive, AI-2 QS modul -89, CAL PDZ FP-2 inactive, ARNT TACC3 PPI inactive, Rce1 inh inactive, JMH597 growth inactive, BB721 lum counter 98, BB721 growth rt inactive and JMH597 AI-2 mod 98.
For C/C(=N\NC(=O)c1cc2ccccc2cc1O)c1cc2ccccc2o1 the results were CAL PDZ FP-1 inactive, AI-2 QS modul inactive, CAL PDZ FP-2 inactive, ARNT TACC3 PPI inactive and Rce1 inh inactive.
O=C1CC(SCCO)C(=O)N1c1ccc(Oc2ccccc2)cc1 (centres undefined) was read as CAL PDZ FP-1 inactive, AI-2 QS modul -83, CAL PDZ FP-2 inactive, ARNT TACC3 PPI inactive, Rce1 inh inactive, JMH597 growth inactive, BB721 lum counter 91, BB721 growth rt inactive and JMH597 AI-2 mod 92.
For CC1(c2ccccc2)NC(=O)N(CC(=O)Nc2ccc3c(c2)OCO3)C1=O (centres undefined) the results were CAL PDZ FP-1 inactive, AI-2 QS modul -95, CAL PDZ FP-2 inactive, Rce1 inh inactive, JMH597 growth inactive, BB721 lum counter 96, BB721 growth rt inactive and JMH597 AI-2 mod 98.

Bioassay records from PubChem.
